Rows were chosen to be rich in hits. Some 1.9% of all compounds tested hit in one or more screens of this group.
CHRM4 PAM = positive allosteric modulators of human muscarinic M4 receptor | P08173 | CHO-K1 hM4/Gqi5, Fluo-8 calcium fluorescence, ACh EC20; 0% = ACh EC20, 100% = maximal ACh | activation, % at 3 µM | hit rate 0.4% among 360,000 | AID 624126;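 active = activation above its plate's cutoff, the mean activation of sample wells plus 3 SD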
Target sequence (P08173 whole entry, looked up): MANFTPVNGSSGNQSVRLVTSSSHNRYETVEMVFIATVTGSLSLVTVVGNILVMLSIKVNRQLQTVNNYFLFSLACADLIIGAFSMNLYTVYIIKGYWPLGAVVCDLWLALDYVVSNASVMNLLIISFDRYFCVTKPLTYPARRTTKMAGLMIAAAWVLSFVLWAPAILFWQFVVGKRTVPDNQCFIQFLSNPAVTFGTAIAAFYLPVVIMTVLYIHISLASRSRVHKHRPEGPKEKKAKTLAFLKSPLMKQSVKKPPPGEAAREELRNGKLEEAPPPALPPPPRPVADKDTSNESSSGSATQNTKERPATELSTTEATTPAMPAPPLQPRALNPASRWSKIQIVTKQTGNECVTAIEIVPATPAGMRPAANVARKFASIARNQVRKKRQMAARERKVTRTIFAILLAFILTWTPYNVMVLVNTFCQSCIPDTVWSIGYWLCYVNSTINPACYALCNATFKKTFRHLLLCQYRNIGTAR
M5 ag = agonists of human muscarinic M5 receptor (CHRM5); CHO-K1 hM5 cells, Fluo-8 calcium fluorescence; 0% DMSO wells, 100% maximal acetylcholine response; activation, % at 3 µM; hit rate 0.19% among 360,000; AID 624037;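 active = activation above the run's mean over test compounds plus 3 SD, cut at about 23% in these data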;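 note: signal is peak over basal fluorescence ratio across the kinetic read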
CHRM4 antagonist = antagonists of human muscarinic M4 receptor (CHRM4) | P08173 | CHO-hM4 cells, ACh EC80, Fluo-8 calcium fluorescence | inhibition, % at 3 µM | hit rate 0.73% among 360,000 | AID 624125;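 active = inhibition above its plate's cutoff, the mean inhibition of sample wells plus 3 SD, cut at about 27% in these data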
M4 ag = agonists of human muscarinic M4 receptor (CHRM4); P08173; CHO-K1 hM4/Gqi5, Fluo-8 calcium fluorescence; vehicle 0%, full acetylcholine response 100%; activation, % at 3 µM; hit rate 0.14% among 360,000; AID 624127;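 active = activation above the run mean over all test wells plus 3 SD, cut at about 32% in these data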;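 note: peak over basal fluorescence ratio per well then scaled between controls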
M5 PAM = CHRM5 positive allosteric modulation; AID 624038; CHO-K1 hM5, Fluo-8 calcium, ACh EC20 PAM; 0% = ACh EC20, 100% = ACh EC100; hit rate 0.3% among 360,000; P08912; activation, % at 3 µM;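 active = activation above the run cutoff, the mean activation of all test compounds plus 3 SD, cut at about 18% in these data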
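system = human M5 receptor in CHO-K1 cells | reagent = EC20 acetylcholine as agonist stimulus | compound dosing = single-point, 3 µM nominal | incubation = Fluo-8 loading 80 min at 37 °C plus 30 min room temperature | detection = Fluo-8 calcium dye fluorescence, kinetic read | benchmarks = low control EC20 acetylcholine (0%), high control EC100 acetylcholine (100%)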
CHRM5 antagonist = CHRM5 antagonism in calcium assay | P08912 | CHO-hM5 cells, Fluo-8 calcium fluorescence, ACh EC80 | inhibition, % at 3 µM | hit rate 0.59% among 360,000 | AID 624040;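 active = inhibition above a per-plate cutoff, the mean of that plate's test compounds plus 3 SD, cut at about 27% in these data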
A number is an active result; – = inactive; ! = not active in a repeat.

SMILES | CHRM4 PAM | M5 ag | CHRM4 antagonist | M4 ag | M5 PAM | CHRM5 antagonist
CN(C)c1ccc(CNC(=O)CN(C)S(=O)(=O)c2ccc3c(c2)c(=O)n(C)c(=O)n3C)cc1 | 16.7 | – | – | – | – | –
CCC1(c2ccc(F)cc2)NC(=O)N(CC(=O)N2c3ccccc3CC2C)C1=O (stereo unspecified) | – | 29.2 | – | – | – | –
COc1ccc(CNC(=O)c2cn(Cc3ccccc3F)c(=O)s2)cc1 | – | – | – | – | – | –
COc1ccc(N=C2C(=O)Nc3ccccc32)cc1 | – | – | – | – | – | –
O=C(O)[C@@H]1CCCN1S(=O)(=O)c1cccc(S(=O)(=O)N2CCC[C@H]2C(=O)O)c1 | – | – | – | – | – | –
COc1cc(OC)cc(C(=O)N2CCN(S(C)(=O)=O)CC2)c1 | 27.7 | – | – | – | 31.4 | –
Cc1ccc(-c2nnc(N3CCCCC3)c3ccccc23)cc1S(=O)(=O)N(C)C | – | – | – | – | – | –
CO/N=C/c1ccc(N2CCN(C(=O)c3ccc(F)cc3)CC2)c([N+](=O)[O-])c1 | 57 | – | 56 | – | – | –
CC(CC(=O)Nc1nnc(CC(C)(C)C)s1)c1ccccc1 (stereo unspecified) | – | – | – | – | 21.6 | –
CC1=C(C)CC(C(=O)NC2CCN(C(C)C)CC2)C(C(=O)O)C1 (stereo unspecified) | – | – | – | – | – | 36.8
O=c1cc(-c2ccc(O)cc2)oc2ccccc12 | – | – | – | – | – | –
O=C(CCn1cnc2ccccc2c1=O)Nc1ccc2c(c1)OCCO2 | – | – | – | – | 24.8 | –
CN(C)CCOC(c1ccccc1)c1ccccc1 | – | – | 32.0! | – | – | 34.7
O=C(/C(=C/O)N=Nc1ccccc1)c1ccc(Cl)cc1 | – | – | – | – | 19 | –
O=C(CSc1nc(O)cc(=O)n1-c1ccccc1)Nc1ccc2c3c(cccc13)CC2 | 20 | – | – | – | – | –
CN(C)CCOC(c1ccccc1)c1ccccc1 (tested in a mixture with another compound) | – | – | 36.9 | – | – | 52.6
CC(C)NC(=O)C1(C)CSCC(=O)N1C1CC1 (stereo unspecified) | – | – | – | – | – | –
Cc1ccccc1C(=O)NC1CCN(CC(=O)Nc2c(C)cccc2C)CC1 | 29.1 | – | – | – | 31.6 | –
CCOC(=O)c1sc2nc(C)cc(C)c2c1N | 51 | – | 28 | – | – | –
COc1ccc(-c2cnnn2-c2ccc([N+](=O)[O-])cc2)cc1 | – | – | – | – | – | –
COc1cccc(NC(=O)CN(C)CC(=O)NCc2ccco2)c1 | – | – | – | – | – | –
CC1CC1c1ccc(/C=C(\C#N)C(=O)Nc2cc(Cl)ccc2Cl)o1 (stereo unspecified) | 20.8 | – | – | – | – | –
O=C(CCNC(=O)c1ccc([N+](=O)[O-])cc1)Nc1ccccc1N1CCCCC1 | – | – | – | – | – | –
C=CCOc1ccc(/C=C/C(=O)OCC(=O)N(C)C2CCS(=O)(=O)C2)cc1 (stereo unspecified) | – | – | – | – | – | –
O=C1NN=C2CCCCCCC12 (stereo unspecified) | – | – | 91 | – | – | –
SMILES | CHRM4 PAM | M5 ag | CHRM4 antagonist | M4 ag | M5 PAM | CHRM5 antagonist
CN(C)c1ccc(NC2=C(Cl)C(=O)c3ccccc3C2=O)cc1 | – | – | 36.5 | – | – | 34.4
CCOC(=O)CN1N=C(/C=C/c2ccccc2)CCC1=O | – | 27.8 | – | – | – | –
CCOCC(=O)Nc1ccc([N+](=O)[O-])cc1OC | – | – | – | – | – | –
O=C(Nc1nc(-c2ccc(F)c(F)c2)cs1)c1cc([N+](=O)[O-])ccc1N1CCOCC1 | – | – | – | – | – | –
Cc1nn(CC(=O)NCCCN2CCCC2)c(=O)c2nn(-c3ccccc3)c(C)c12 | – | – | – | – | – | –
O=C1NC[C@H](c2ccccc2)OC(=O)[C@@H](Cc2ccc(F)cc2)CC/C=C/C[C@H]1CC(=O)N(CCO)Cc1ccccc1 | – | – | – | – | – | –
O=C(O)c1cccc(-c2ccc(/C=N/Nc3ccc([N+](=O)[O-])cc3)o2)c1 | – | 34.2 | 27.3 | – | – | 34.1
O=C1NC(=O)C2(N1)C(=O)c1cccc3cccc2c13 (stereo unspecified) | – | 36 | 29 | 161 | – | –
CCOC(=O)C1CCc2c(ccc3ccccc23)N1CCC#N (stereo unspecified) | – | – | – | – | – | 29
COC(=O)c1ccc(CNC(=O)Cn2cnc3c(OCc4ccccc4)ncnc32)cc1 | – | – | – | – | – | –
CC(C)N(CC#CCC(O)(c1ccccc1)c1ccccc1)CCO | – | – | – | – | – | –
c1cc(-c2ccc3nncn3c2)ccc1CN1CCOCC1 | – | – | – | – | – | –
COc1ccc(S(=O)(=O)N2CCCCC2C(=O)O)cc1OC (stereo unspecified) | – | – | – | – | 21 | –
CCCN(c1ccc(OCC)cc1)S(=O)(=O)c1ccc2c(c1)NC(=O)CO2 | – | – | – | – | – | –
Cc1ccccc1C(=O)N1CCC(C(=O)OCC(=O)Nc2cccc([N+](=O)[O-])c2C)CC1 | – | – | – | – | – | –
c1ccc(CCNc2ccnc3cc4ccccc4cc23)cc1 | – | – | – | – | – | 36
Nc1ncnc2c1ncn2C1OC(C(=O)NC2CC2)C(O)C1O (stereo unspecified) | – | – | 36.3 | – | – | –
O=C(Nc1ccc(F)cc1)c1cc(S(=O)(=O)Nc2ccc(F)cc2)cs1 | – | – | – | – | – | 32.2
O=c1[nH]ccc2c(O)cccc12 | – | 32 | – | – | – | –
O=S(=O)(NCc1nnc2ccccn12)c1ccc(F)cc1 | – | – | – | – | – | –
O=C(Nc1nccs1)Oc1ccccc1 | 28.3 | – | – | – | – | –
COc1cc(NC(=O)c2cc(Cl)nnc2Cl)cc(OC)c1OC | – | – | – | – | – | –
Cc1cc(C(F)(F)F)c2c(N)c(C(=O)NC3CC3)sc2n1 | – | – | – | – | – | –
O=C(CN1C(=O)c2ccccc2S1(=O)=O)c1ccc2c(c1)OCCCO2 | – | – | – | – | – | –
CSc1cccc(N2C(=O)C3CCCN3C2=S)c1 (stereo unspecified) | – | – | – | – | – | –
COc1ccc(NC(=O)C2CCN(C(=O)c3cccs3)CC2)cc1OC | – | – | – | – | – | –
O=C(O)c1cnn(-c2ccccc2)c1-c1ccccc1 | – | – | – | – | 19 | –

Bioassay records as filed in PubChem.
